# According to ChEMBL document CHEMBL1137710, “Synthesis and in vitro antitumor activity of new quinoxaline derivatives” (2009):
# Key:
# Type in all cases: functional
# K562 = experiment: Growth inhibition of human K562 cells after 48 hrs by sulforhodamine B assay; details: K562, 48 h
# Procedure, shortened: (§1)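 NCI 60-human-tumor-cell-line panel, with compounds tested over a 5-log dose range. Values are taken from dose-response curves as log10 molar concentrations: GI50 is 50% net growth inhibition, TGI is total growth inhibition, and LC50 is 50% net cell death.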
# SW-620 = experiment: Growth inhibition of human SW620 cells after 48 hrs by sulforhodamine B assay; details: SW-620, 48 h
# Procedure, shortened: (§2)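 Run in the NCI 60-human-tumour-cell-line panel, tested over a 5-log dose range. Dose–response curves gave three values per cell line, each as a log10 molar concentration: GI50 (50% inhibition of net cell growth), TGI (total inhibition of net growth) and LC50 (50% net cell death). The mean graph midpoint is the arithmetic mean over all lines, with insensitive lines entered at the highest concentration tested.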
# U-251 = experiment: Growth inhibition of human U251 cells after 48 hrs by sulforhodamine B assay; details: U-251, 48 h; procedure, shortened: as §2
# UACC-62 = experiment: Growth inhibition of human UACC62 cells after 48 hrs by sulforhodamine B assay; details: UACC-62, 48 h; procedure, shortened: as §2
# LOX IMVI = experiment: Growth inhibition of human LOXIMVI cells after 48 hrs by sulforhodamine B assay; procedure, shortened: as §1
# [1] = Growth inhibition of human […] cells after 48 hrs by sulforhodamine B assay; procedure, shortened: as §1
# MDA-MB-435 = experiment: Growth inhibition of human MDA-MB-435 cells after 48 hrs by sulforhodamine B assay; details: MDA-MB-435, 48 h; procedure, shortened: as §1
# HCT-116 = experiment: Growth inhibition of human HCT116 cells after 48 hrs by sulforhodamine B assay; details: HCT-116, 48 h; procedure, shortened: as §1
# SF-295 = experiment: Growth inhibition of human SF295 cells after 48 hrs by sulforhodamine B assay; details: SF-295, 48 h; procedure, shortened: as §1
# MCF7 [2] = experiment: Growth inhibition of human MCF7 cells after 48 hrs by sulforhodamine B assay; details: MCF7, 48 h; procedure, shortened: as §1
# MCF7 [3] = experiment: Anticancer activity against human MCF7 cells assessed as cell growth at 100 uM after 48 hrs by sulforhodamine B assay; details: MCF7, 48 h, read-out: Activity
# NCI-H522 = experiment: Growth inhibition of human NCI-H522 cells after 48 hrs by sulforhodamine B assay; details: NCI-H522, 48 h; procedure, shortened: as §1
# UO-31 = experiment: Growth inhibition of human UO31 cells after 48 hrs by sulforhodamine B assay; details: UO-31, 48 h; procedure, shortened: as §2
# SF-268 [4] = experiment: Growth inhibition of human SF268 cells after 48 hrs by sulforhodamine B assay; details: SF-268, 48 h; procedure, shortened: as §1
# CAKI-1 = experiment: Growth inhibition of human Caki1 cells after 48 hrs by sulforhodamine B assay; details: CAKI-1, 48 h; procedure, shortened: as §1
# 786-0 = experiment: Growth inhibition of human 786-0 cells after 48 hrs by sulforhodamine B assay; details: 786-0, 48 h; procedure, shortened: as §1
# IGROV-1 = experiment: Growth inhibition of human IGROV1 cells after 48 hrs by sulforhodamine B assay; details: IGROV-1, 48 h; procedure, shortened: as §1
# HOP-62 = experiment: Growth inhibition of human HOP62 cells after 48 hrs by sulforhodamine B assay; details: HOP-62, 48 h; procedure, shortened: as §1
# NCI-H460 = experiment: Anticancer activity against human NCI-H460 cells assessed as cell growth at 100 uM after 48 hrs by sulforhodamine B assay; details: NCI-H460, 48 h, read-out: Activity
# NCI-H322M = experiment: Growth inhibition of human NCI-H322M cells after 48 hrs by sulforhodamine B assay; procedure, shortened: as §1
# SK-MEL-5 = experiment: Growth inhibition of human SK-MEL-5 cells after 48 hrs by sulforhodamine B assay; details: SK-MEL-5, 48 h; procedure, shortened: as §1
# SK-OV-3 = experiment: Growth inhibition of human SKOV3 cells after 48 hrs by sulforhodamine B assay; details: SK-OV-3, 48 h; procedure, shortened: as §1
# SF-268 [5] = experiment: Anticancer activity against human SF268 cells assessed as cell growth at 100 uM after 48 hrs by sulforhodamine B assay; details: SF-268, 48 h, read-out: Activity
# OVCAR-4 = experiment: Growth inhibition of human OVCAR4 cells after 48 hrs by sulforhodamine B assay; details: OVCAR-4, 48 h; procedure, shortened: as §1
# DU-145 = experiment: Growth inhibition of human DU145 cells after 48 hrs by sulforhodamine B assay; details: DU-145, 48 h; procedure, shortened: as §1
# M14 = experiment: Growth inhibition of human M14 cells after 48 hrs by sulforhodamine B assay; details: M14, 48 h; procedure, shortened: as §1
# SK-MEL-2 = experiment: Growth inhibition of human SK-MEL-2 cells after 48 hrs by sulforhodamine B assay; details: SK-MEL-2, 48 h; procedure, shortened: as §1
# A549 = experiment: Growth inhibition of human A549 cells after 48 hrs by sulforhodamine B assay; details: A549, 48 h; procedure, shortened: as §1
# NCI-H23 = experiment: Growth inhibition of human NCI-H23 cells after 48 hrs by sulforhodamine B assay; details: NCI-H23, 48 h; procedure, shortened: as §1
# SK-MEL-28 = experiment: Growth inhibition of human SK-MEL-28 cells after 48 hrs by sulforhodamine B assay; details: SK-MEL-28, 48 h; procedure, shortened: as §1
# [6] = read-out: pLC50 (the source's name) (converted)
smiles,measurement,setting,value
COc1ccc(Sc2nc3cc(N)cc(N)c3nc2-c2ccccc2)cc1,GI50,K562,9.77 µM
same,LC50,K562,> 100 µM
same,TGI,K562; read-out: pTGI (converted),> 100 µM
same,GI50,SW-620,26.3 µM
same,CC50,SW-620; [6],> 100 µM
same,TGI,SW-620; read-out: pTGI (converted),> 100 µM
same,GI50,U-251,> 100 µM
same,LC50 (50% net cell kill),U-251,> 100 µM
same,TGI,U-251; read-out: pTGI (converted),> 100 µM
same,GI50,UACC-62,38 µM
same,CC50,UACC-62; [6],> 100 µM
same,TGI,UACC-62; read-out: pTGI (converted),> 100 µM
same,GI50,LOX IMVI,51.3 µM
same,LC50,LOX IMVI,> 100 µM
same,TGI,LOX IMVI; read-out: pTGI (converted),> 100 µM
same,GI50,[1],3.98 µM
same,LC50,[1],> 100 µM
same,TGI,[1]; read-out: pTGI (converted),85.1 µM
same,GI50,MDA-MB-435,> 100 µM
same,CC50,MDA-MB-435; [6],> 100 µM
same,TGI,MDA-MB-435; read-out: pTGI (converted),> 100 µM
same,GI50,HCT-116,14.8 µM
same,LC50 (concentration causing 50% net cell death),HCT-116,> 100 µM
same,TGI,HCT-116; read-out: pTGI (converted),> 100 µM
same,GI50,SF-295,> 100 µM
same,LC50 (50% net cell kill),SF-295,> 100 µM
same,TGI,SF-295; read-out: pTGI (converted),> 100 µM
same,GI50,MCF7 [2],16.6 µM
same,CC50,MCF7 [2]; [6],> 100 µM
same,TGI,MCF7 [2]; read-out: pTGI (converted),> 100 µM
same,growth at 100 µM,MCF7 [3],8%
same,GI50,NCI-H522,3.24 µM
same,LC50,NCI-H522,> 100 µM
same,TGI,NCI-H522; read-out: pTGI (converted),> 100 µM
same,GI50,UO-31,4.17 µM
same,CC50,UO-31; [6],> 100 µM
same,TGI,UO-31; read-out: pTGI (converted),> 100 µM
same,GI50,SF-268 [4],> 100 µM
same,LC50,SF-268 [4],> 100 µM
same,TGI,SF-268 [4]; read-out: pTGI (converted),> 100 µM
same,GI50,CAKI-1,13.2 µM
same,CC50,CAKI-1; [6],> 100 µM
same,TGI,CAKI-1; read-out: pTGI (converted),52.5 µM
same,GI50,786-0,13.2 µM
same,CC50,786-0; [6],70.8 µM
same,TGI,786-0; read-out: pTGI (converted),30.2 µM
same,CC50,IGROV-1; [6],> 100 µM
same,TGI,IGROV-1; read-out: pTGI (converted),> 100 µM
same,GI50,HOP-62,> 100 µM
same,LC50,HOP-62,> 100 µM
same,TGI,HOP-62; read-out: pTGI (converted),> 100 µM
same,growth at 100 µM,NCI-H460,0%
same,GI50,NCI-H322M,35.5 µM
same,LC50,NCI-H322M,> 100 µM
same,TGI,NCI-H322M; read-out: pTGI (converted),> 100 µM
same,GI50,SK-MEL-5,24 µM
same,CC50,SK-MEL-5; [6],> 100 µM
same,TGI,SK-MEL-5; read-out: pTGI (converted),> 100 µM
same,GI50,SK-OV-3,33.1 µM
same,CC50,SK-OV-3; [6],> 100 µM
same,TGI,SK-OV-3; read-out: pTGI (converted),> 100 µM
same,growth at 100 µM,SF-268 [5],7%
same,CC50,OVCAR-4; [6],> 100 µM
same,TGI,OVCAR-4; read-out: pTGI (converted),> 100 µM
same,GI50,DU-145,16.2 µM
same,CC50,DU-145; [6],69.2 µM
same,TGI,DU-145; read-out: pTGI (converted),33.1 µM
same,GI50,M14,> 100 µM
same,CC50,M14; [6],> 100 µM
same,TGI,M14; read-out: pTGI (converted),> 100 µM
same,CC50,SK-MEL-2; [6],> 100 µM
same,TGI,SK-MEL-2; read-out: pTGI (converted),> 100 µM
same,GI50,A549,42.7 µM
same,LC50,A549,> 100 µM
same,TGI,A549; read-out: pTGI (converted),> 100 µM
same,GI50,NCI-H23,> 100 µM
same,LC50 (50% net cell kill concentration),NCI-H23,> 100 µM
same,TGI,NCI-H23; read-out: pTGI (converted),> 100 µM
same,GI50,SK-MEL-28,24.5 µM
same,CC50,SK-MEL-28; [6],> 100 µM
same,TGI,SK-MEL-28; read-out: pTGI (converted),> 100 µM
